# Test results reported in ChEMBL document CHEMBL3259592, “Synthesis and structure-activity relationship of dihydrobenzofuran derivatives as novel human GPR119 agonists” (Bioorg Med Chem Lett, 2014).
# Calls of active or inactive are those of the source. No cut-off for these calls is given here.
# Columns and labels:
# [1] = molecular target: T1, Glucose-dependent insulinotropic receptor (Homo sapiens, UniProt Q8TDV5); test: Agonist activity at human GPR119 expressed in HEK293 cells co-expressing Flp-In-T-Rex assessed as cAMP accumulation after 60 mins; assay type: functional, cell-based
# T1 sequence (Q8TDV5 whole entry): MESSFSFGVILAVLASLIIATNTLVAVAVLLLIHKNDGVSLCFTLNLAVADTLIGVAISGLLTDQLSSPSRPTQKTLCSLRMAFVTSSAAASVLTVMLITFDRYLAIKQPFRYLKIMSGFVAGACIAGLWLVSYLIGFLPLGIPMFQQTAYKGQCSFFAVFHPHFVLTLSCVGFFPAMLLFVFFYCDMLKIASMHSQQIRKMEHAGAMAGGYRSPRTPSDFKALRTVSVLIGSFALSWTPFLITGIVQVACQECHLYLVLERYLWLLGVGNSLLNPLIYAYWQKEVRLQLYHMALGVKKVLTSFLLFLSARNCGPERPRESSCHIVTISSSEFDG
# Outline: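 Tetracycline-inducible human GPR119 cell line, plated at 7.5 × 10⁵ cells/well 24 h before assay in DMEM with 10% FBS and 1 ng/ml tetracycline. Medium was then swapped for PBS assay buffer containing 25 mM HEPES (pH 7.4), 12 mM glucose, 0.01% FAF-BSA and 0.1 mM IBMX. Cells were exposed to compound for 60 min, then lysed. cAMP was read by enzyme fragment complementation fluorescence; EC50 and Emax reported.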
# [2] = molecular target: Glucose-dependent insulinotropic receptor (Homo sapiens) (UniProt Q8TDV5); test: Agonist activity at human GPR119 expressed in HEK293 cells co-expressing Flp-In-T-Rex assessed as cAMP accumulation after 60 mins
# [3] = molecular target: T2, Glucose-dependent insulinotropic receptor (Homo sapiens) (UniProt Q8TDV5); test: Intrinsic activity at human GPR119 expressed in HEK293 cells co-expressing Flp-In-T-Rex assessed as cAMP accumulation after 60 mins relative to propan-2-yl 4-({6-[(2-fluoro-4-methanesulfonylphenyl)amino]pyrimidin-4-yl}oxy)piperidine-1-carboxylate; assay type: functional, cell-based
# T2 sequence (whole entry): T1 sequence (Q8TDV5 whole entry)
# Outline: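 Tetracycline-inducible human GPR119 cells plated 7.5 × 10⁵/well 24 h ahead in growth medium (DMEM, 10% FBS) with 1 ng/ml tetracycline. Compound exposure 60 min, then lysis; cAMP read by enzyme fragment complementation fluorescence. EC₅₀ and Emax derived.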
# [4] = Metabolic stability in human liver microsomes assessed as compound remaining after 10 mins; assay type: ADME; conditions: read-out: Stability
# [5] = Metabolic stability in mouse liver microsomes assessed as compound remaining after 10 mins; assay type: ADME; conditions: read-out: Stability
# [6] = Aqueous solubility of the compound at pH 6.5; assay type: physicochemical
# [7] = Inhibition of CYP450 (unknown origin); assay type: ADME; conditions: human
# [8] = molecular target: T3, Nuclear receptor subfamily 1 group I member 2 (Homo sapiens, UniProt O75469); test: Transactivation of PXR (unknown origin)
# T3 sequence (O75469 whole entry): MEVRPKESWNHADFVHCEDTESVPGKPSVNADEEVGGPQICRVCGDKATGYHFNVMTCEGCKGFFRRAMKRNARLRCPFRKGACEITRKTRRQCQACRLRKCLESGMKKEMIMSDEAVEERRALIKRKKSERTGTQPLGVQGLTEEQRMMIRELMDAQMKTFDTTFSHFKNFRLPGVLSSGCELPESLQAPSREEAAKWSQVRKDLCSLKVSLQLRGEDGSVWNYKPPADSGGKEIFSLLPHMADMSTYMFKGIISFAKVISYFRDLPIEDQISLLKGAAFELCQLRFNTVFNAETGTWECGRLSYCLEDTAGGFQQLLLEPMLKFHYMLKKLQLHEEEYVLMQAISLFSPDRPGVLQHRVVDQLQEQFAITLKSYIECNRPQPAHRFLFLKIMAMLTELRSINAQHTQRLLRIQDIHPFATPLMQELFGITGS
# [9] = Permeability of the compound by PAMPA; assay type: physicochemical
SMILES,EC50 [1] [nM],Activity [2],Emax [3] [%],remaining at 10 min [4] [%],remaining at 10 min [5] [%],solubility ([6]; buffer),inhibition (INH) [7],Activity [8],permeability [9],"solubility ([6]; aqueous, read-out: solubility) [µg/mL]"
CCCS(=O)(=O)N1CC=C(c2ccc3c(c2)CC(C2CCN(Cc4ccccc4)CC2)O3)CC1 (racemic),521,Active,88,–,–,–,–,–,–,–
CCCS(=O)(=O)N1CC=C(c2ccc3c(c2)CC(C2CCN(C(=O)OC(C)C)CC2)O3)CC1 (racemic),103,Active,61,10,12,–,–,–,–,–
CCCS(=O)(=O)N1CC=C(c2ccc3c(c2)CC(C2CCN(S(=O)(=O)CCC)CC2)O3)CC1 (racemic),1000,Active,43,–,–,–,–,–,–,–
CCCS(=O)(=O)N1CC=C(c2ccc3c(c2)CC(C2CCN(c4ncc(Cl)cn4)CC2)O3)CC1 (racemic),78,Active,88,48,45,–,–,–,–,–
CCCS(=O)(=O)N1CC=C(c2ccc3c(c2)CC(C2CCN(c4ncc(C5CC5)cn4)CC2)O3)CC1 (racemic),67,Active,85,58,3,–,–,–,–,–
CCCc1cnc(N2CCC(C3Cc4cc(C5=CCN(S(=O)(=O)CCC)CC5)ccc4O3)CC2)nc1 (racemic),82,Active,107,71,58,–,–,–,–,–
CCCc1cnc(N2CCC(C3Cc4cc(-c5ccc(S(C)(=O)=O)cc5F)ccc4O3)CC2)nc1 (racemic),541,–,53,–,–,–,–,–,–,–
CCCc1cnc(N2CCC(C3Cc4cc(N5CCN(S(=O)(=O)CCC)CC5)ccc4O3)CC2)nc1 (racemic),544,–,74,82,44,–,–,–,–,–
CCCc1cnc(N2CCC(C3Cc4cc(C5CCN(S(=O)(=O)CCC)CC5)ccc4O3)CC2)nc1 (racemic),386,–,43,70,52,–,–,–,–,–
CCCc1cnc(N2CCC(C3(C)Cc4cc(C5=CCN(S(=O)(=O)CCC)CC5)ccc4O3)CC2)nc1 (racemic),70,–,48,68,52,–,–,–,–,–
CCCc1cnc(N2CCC(C3Cc4cc(C5=CCN(S(=O)(=O)CCCO)CC5)cc(F)c4O3)CC2)nc1 (racemic),122,–,92,100,60,–,–,–,–,–
CCCc1cnc(N2CCC(C3Cc4c(F)c(C5=CCN(S(=O)(=O)CCC(C)(C)O)CC5)cc(F)c4O3)CC2)nc1 (racemic),101,–,82,55,61,–,–,–,–,–
CCCc1cnc(N2CCC(C3(C)Cc4cc(C5=CCN(S(=O)(=O)CCCO)CC5)ccc4O3)CC2)nc1 (racemic),78,–,78,72,42,–,–,–,–,–

# The next compounds have a lower EC50 [1] than those just listed; values first:
EC50 [1] [nM],Activity [2],Emax [3] [%],remaining at 10 min [4] [%],remaining at 10 min [5] [%],solubility ([6]; buffer),inhibition (INH) [7],Activity [8],permeability [9],"solubility ([6]; aqueous, read-out: solubility) [µg/mL]",SMILES
51,Active,56,–,–,–,–,–,–,–,CCCS(=O)(=O)N1CC=C(c2ccc3c(c2)CC(C2CCN(C(=O)OC4CCCCC4)CC2)O3)CC1 (racemic)
14,Active,118,58,–,Insoluble,–,–,–,–,CCCS(=O)(=O)N1CC=C(c2ccc3c(c2)CC(C2CCN(c4ncc(C(F)(F)F)cn4)CC2)O3)CC1 (racemic)
34,Active,99,47,46,–,–,–,–,–,CCCS(=O)(=O)N1CC=C(c2ccc3c(c2)CC(C2CCN(c4ccc(C(F)(F)F)cn4)CC2)O3)CC1 (racemic)
5,–,123,87,78,–,Not Active,Not Active,permeable,< 1,CCCc1cnc(N2CCC(C3Cc4c(ccc(C5=CCN(S(=O)(=O)CCC)CC5)c4F)O3)CC2)nc1 (racemic)
62,–,93,97,74,–,–,–,–,–,CCCc1cnc(N2CCC(C3Cc4cc(C5=CCN(S(=O)(=O)CCC)CC5)cc(F)c4O3)CC2)nc1 (racemic)
2,–,119,78,80,–,Not Active,Not Active,permeable,< 1,CCCc1cnc(N2CCC(C3Cc4c(F)c(C5=CCN(S(=O)(=O)CCC)CC5)cc(F)c4O3)CC2)nc1 (racemic)
60,–,98,73,59,–,–,–,–,–,CCCc1cnc(N2CCC(C3Cc4cc(C5=CCN(S(=O)(=O)CCCCO)CC5)cc(F)c4O3)CC2)nc1 (racemic)
16,–,86,89,82,–,–,–,–,–,CCCc1cnc(N2CCC(C3Cc4c(F)c(C5=CCN(S(=O)(=O)CCCO)CC5)cc(F)c4O3)CC2)nc1 (racemic)
28,–,67,67,70,–,–,–,–,–,CCCc1cnc(N2CCC(C3(C)Cc4cc(C5=CCN(S(=O)(=O)CCCCO)CC5)ccc4O3)CC2)nc1 (racemic)
